System: MS2 coat protein
Test: apparent Kd, MS2 coat protein; higher = weaker binding; RNA-MaP array; FMN 200 µM where present
Procedure, shortened: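 The apparent Kd is reported as the median of filtered per-cluster binding-curve fits. To get these curves, designs transcribed by stalled E. coli RNA polymerase on Illumina sequencing-chip clusters were titrated with SNAP-549-labelled MS2 coat protein from 0.7 or 1.5 nM, doubling to 3 µM. Titrations were run without and then with constant ligand in 100 mM Tris-HCl pH 7.5, 80 mM KCl, 4 mM MgCl2, BSA, DTT, yeast tRNA and Tween-20, and green signal was normalised to red-channel RNA signal and control-cluster median Fmax.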

[1] = designed as: OFF switch for flavin mononucleotide, no ligand
[2] = ligand present: flavin mononucleotide, designed as: OFF switch for flavin mononucleotide

Row | Sequence | apparent Kd [1] | apparent Kd [2] | apparent Kd (designed as: ON switch for flavin mononucleotide, no ligand) | apparent Kd (ligand present: flavin mononucleotide, designed as: ON switch for flavin mononucleotide)
1 | GUCAGCUCGUGAGGAUAUACAACACUGCUUCGGCAGUGUAUCAAGAUCACAUGAGGAUCACCCAUGUAGAAGGCACGAGCUGAU | 13.2 nM | 234 nM | – | –
2 | GUCAGCUCGUGAGGAUAUACAACACUGCUUCGGCAGUGUAUUAAGAUCACAUGAGGAUCACCCAUGUAGAAGGCACGAGCUGGU | 14.7 nM | 260 nM | – | –
3 | GUCAGCUCGUGAGGAUAUACAACACUGCUUCGGCAGUGUAUUAAGAUCACAUGAGGAUCACCCAUGUAGAAGGCACGUGCUGAU | 12.5 nM | 276 nM | – | –
4 | GUCAGCUCGUGAGGAUAUACAACACUGCUUCGGCAGUGUAUUAAGAUCACAUGAGGAUCACCCAUGUAGAAGGCCCGAGCUGAU | 10.2 nM | 139 nM | – | –
5 | GUCAGCUCGUGAGGAUAUACAACACUGCUUCGUCAGUGUAUUAAGAUCACAUGAGGAUCACCCAUGUAGAAGGCACGAGCUGAU | 12.2 nM | 211 nM | – | –
6 | GUCAGCUCGUGAGGAUAUACAACUCUGCUUCGGCAGUGUAUUAAGAUCACAUGAGGAUCACCCAUGUAGAAGGCACGAGCUGAU | 11.5 nM | 178 nM | – | –
7 | GUCAGCUCGUGAGGAUAUACAUCACUGCUUCGGCAGUGUAUUAAAUCCACAUGAGGAUCACCCAUGUAGAAGGCACGAGCUGAU | 16.7 nM | 31 nM | – | –
8 | GUCAGCUCGUGAGGAUAUACAUGUGCUGGAAACAGCACUAAUAGAAUCACAUGAGGAUCACCCAUGUAGAAGGCACGAGCUGAU | 16.9 nM | 40.8 nM | – | –
9 | GUCAUGUCAGGAUAUGCUUAUGAUGGGUGCUCAGACAUGAUGCAGAAGGGACAUGAGGAUCACCCAUGUACUGU | 62.5 nM | 62.5 nM | – | –
10 | GUCCCACAUGAGGAUCACCCAUGUGAGGAUAUGGAUUCGCUGGCCGUAGCCAGUGGAUCCAGAAGGCGCAUGAU | 19.6 nM | 26.5 nM | – | –
11 | GUCCUACAUGAGGAUCACCCAUGUAAGGAUAUGCUAGCGGUCGGCUGACUGACUGCUAGCAGAAGGUACAUGAU | 17.5 nM | 24.6 nM | – | –
12 | GUCCUACAUGAGGAUCACCCAUGUCAGGAUAUGUAGCGUCCGGGCGAUAAGGCUCGGAGCAGAAGGGACAGGUG | 14.2 nM | 16.2 nM | – | –
13 | GUCCUUUCUGAGGAUAUUAUUUUUUUCGAUUGAUAAGAAGGCAGUACAUGAGGAUCACCCAUGUGGGUUGUCUG | 26.8 nM | 28.3 nM | – | –
14 | GUCGCUAGAGGAUAUACAAUGGUAUAUGAUCCUAGUGACAUACAUGAGGAUCACCCAUGUAGAAGGCUAGUAAU | 24.2 nM | 21.7 nM | – | –
15 | GUCGGAAACGACAAUGAUAGGACUGAGGAUAUACGUAUAAAUAUCCUCACAUGAGGAUCACCCAUGUAGAAGGCAGUCCUAUCU | 13.2 nM | 167 nM | – | –
16 | GUCGUGUGAGGAUAUGAUUUUUCGGCGGGAUUGCGACUGCUUCAGAAGGCACAUGAGGAUCACCCAUGUUUGUC | 10.6 nM | 21.2 nM | – | –
17 | GUCUACCAGCUAGGAUAUGCAGUACAUUAAAAUGUAGAAGGAGCACGAUCCAGACAUGAGGAUCACCCAUGUGGGCGGUAGGCA | 20.9 nM | 18.6 nM | – | –
18 | GUCUCAGUUGGCUUCAAGGGCGGUCAGGAUAUGCUAACGUACAUGAGGAUCACCCAUGUCCAAGUGCAGAAGGGACAUACGCCA | – | – | 62.6 nM | 7.85 nM
19 | GUCUCGUGAGGAUAUCAUGAUUGACUUAAUUUAUUUUAGCGUGAGAAGGCACAUGAGGAUCACCCAUGUGAUUC | 19.5 nM | 21.3 nM | – | –
20 | GUCUGCUCGUGAGGAUAUACAACACUGCUUCGGCAGUGUAUUAAGAUCACAUGAGGAUCACCCAUGUAGAAGGCACGAGCUGAU | 14.1 nM | 252 nM | – | –
21 | GUCUUCCUAGGAUAUACAUGAGGAUCACCCAUGUACAGUUUCGUCAAAGGAUACUCGCGUAGAAGGAGGUGGAU | 26 nM | 50.7 nM | – | –
22 | GUGAAACAUGAGGAUCACCCAUGUGAGGAUAUGUUUUAGUACUGGAGACAGUACAUCUAUAGAAGGCACAAUGG | 68.2 nM | 89.1 nM | – | –
23 | GUGAACGGAGGAUAUAUAUGGGCAGCAUACGCUGCAGCUUCACAUGAGGAUCACCCAUGUAGAAGGCUGUACAC | 7.64 nM | 23.9 nM | – | –

From the EternaBench riboswitch data
